The source made the active and inactive calls. No cut-off for these calls is given here.
Legend:
HCT-15 [1] = test: Cell cycle arrest in human HCT15 cells assessed as accumulation at G0/G1 phase at 20 uM after 24 hrs using propidium-iodide staining by flow-cytometry (reference value: 37.0 %); assay type: functional
HCT-15 [2] = test: Cell cycle arrest in human HCT15 cells assessed as accumulation at S phase at 20 uM after 24 hrs using propidium-iodide staining by flow-cytometry (reference value: 34.1 %); assay type: functional
HCT-15 [3] = test: Cell cycle arrest in human HCT15 cells assessed as accumulation at G2/M phase at 20 uM after 24 hrs using propidium-iodide staining by flow-cytometry (reference value: 22.4 %); assay type: functional
HCT-15 [4] = test: Cell cycle arrest at G0/G1 phase in human HCT15 cells assessed as decrease in c-Myc expression at 5 to 20 uM after 24 hrs by Western blot analysis; assay type: functional, cell-based
Summary of the method: (§1)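 HCT-15 cells in RPMI/10% FBS exposed to test compound at various concentrations; lysates quantified by BCA, 30–50 μg protein run on 10% SDS-PAGE, transferred to PVDF, blocked 1 h in 5% milk/PBST, primary antibodies overnight at 4 °C, HRP anti-mouse IgG 1:1500 for 3 h at room temperature, ECL detection.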

HCT-15 [5] = test: Cell cycle arrest at G0/G1 phase in human HCT15 cells assessed as suppression of Rb ser807/811 phosphorylation at 5 to 20 uM after 12 to 24 hrs by Western blot analysis; assay type: functional, cell-based; summary of the method: as §1
HCT-15 [6] = test: Cell cycle arrest at G2/M phase in human HCT15 cells assessed as cyclin B1 down regulation at 5 to 20 uM after 12 to 24 hrs by Western blot analysis; assay type: functional, cell-based; summary of the method: as §1
HCT-15 [7] = test: Cell cycle arrest at […] phase in human HCT15 cells assessed as cyclin A down regulation at 5 to 20 uM after 12 to 24 hrs by Western blot analysis; assay type: functional, cell-based; summary of the method: as §1
HCT-15 [8] = test: Cell cycle arrest at […] phase in human HCT15 cells assessed as CDK4 down regulation at 5 to 20 uM after 12 to 24 hrs by Western blot analysis; assay type: functional, cell-based; summary of the method: as §1
HCT-15 [9] = test: Cell cycle arrest at M phase in human HCT15 cells assessed as decrease in cyclin B1 level at 5 to 20 uM after 12 to 24 hrs by Western blot analysis; assay type: functional, cell-based; summary of the method: as §1
HCT-15 [10] = test: Cell cycle arrest at M phase in human HCT15 cells assessed as suppression of CDC2 Tyr-15 phosphorylation at 5 to 20 uM after 12 to 24 hrs by Western blot analysis; assay type: functional, cell-based; summary of the method: as §1
HCT-15 [11] = test: Induction of apoptosis in human HCT15 cells assessed as suppression of procaspase-3 expression at 5 to 20 uM after 12 to 24 hrs by Western blot analysis; assay type: functional, cell-based
Summary of the method: (§2)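 HCT-15 cells (RPMI, 10% heat-inactivated FBS, antibiotics-antimycotics, 37 C, 5% CO2) exposed to compound. Cells lysed, protein measured by BCA, 30-50 μg per lane resolved on 10% SDS-PAGE and electroblotted to PVDF. Membranes blocked 1 h in 5% nonfat milk/PBST, probed with primary antibodies overnight at 4 C, then HRP anti-mouse IgG 1:1500 for 3 h at room temperature. Detection by ECL; β-actin antibody available.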

HCT-15 [12] = test: Induction of apoptosis in human HCT15 cells assessed as increase in caspase-3 expression after 12 to 24 hrs by Western blot analysis; assay type: functional, cell-based; summary of the method: as §1
HCT-15 [13] = test: Induction of apoptosis in human HCT15 cells assessed as suppression of Bcl2 expression at 5 to 20 uM after 24 hrs by Western blot analysis; assay type: functional, cell-based; summary of the method: as §2
SW480 = test: Growth inhibition of human SW480 cells; assay type: functional, cell-based
Summary of the method: (§3)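 SRB assay: cells at 5 × 10^4 cells/mL were exposed to a concentration series for 3 days, fixed with 10% TCA and stained with sulforhodamine B. Survival was expressed as % of solvent-treated control and IC50 taken by nonlinear regression of % survival versus concentration. Media held 10% heat-inactivated FBS plus antibiotics: RPMI (HCT-15, HCT 116, HT-29), RPMI with 25 mM HEPES (SW480, SW620), DMEM (MRC-5, Hs68). Cultures were kept at 37 C, 5% CO2.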

[14] = Growth inhibition of human […] cells; assay type: cell-based; summary of the method: as §3
HCT-15 [15] = test: Cell cycle arrest in human HCT15 cells assessed as increase in cyclin E expression at 5 to 20 uM after 12 to 24 hrs by Western blot analysis; assay type: functional, cell-based; summary of the method: as §1
HCT-116 = test: Growth inhibition of human HCT116 cells; assay type: functional, cell-based; summary of the method: as §3
HCT-15 [16] = test: Cytotoxicity against human HCT15 cells assessed as dead cells up to 20 uM after 12 to 24 hrs by phase contrast microscopy; assay type: functional, cell-based
Summary of the method: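 HCT-15 cells treated with 0–20 μM for 12 and 24 h, vehicle-treated controls; morphology examined and photographed under phase-contrast microscope.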

HCT-15 [17] = test: Cell cycle arrest in human HCT15 cells assessed as accumulation at sub-G1 phase at 5 uM after 12 hrs using propidium-iodide staining by flow-cytometry (reference value: 5.2 %); assay type: functional
HCT-15 [18] = test: Cell cycle arrest in human HCT15 cells assessed as accumulation at S phase at 10 uM after 12 hrs using propidium-iodide staining by flow-cytometry (reference value: 34.7 %); assay type: functional
HCT-15 [19] = test: Cell cycle arrest in human HCT15 cells assessed as accumulation at G2/M phase at 10 uM after 12 hrs using propidium-iodide staining by flow-cytometry (reference value: 15.7 %); assay type: functional
HCT-15 [20] = test: Cell cycle arrest in human HCT15 cells assessed as accumulation at S phase at 20 uM after 12 hrs using propidium-iodide staining by flow-cytometry (reference value: 34.7 %); assay type: functional
HCT-15 [21] = test: Cell cycle arrest in human HCT15 cells assessed as accumulation at G2/M phase at 20 uM after 12 hrs using propidium-iodide staining by flow-cytometry (reference value: 15.7 %); assay type: functional
HCT-15 [22] = test: Cell cycle arrest in human HCT15 cells assessed as accumulation at G0/G1 phase at 5 uM after 24 hrs using propidium-iodide staining by flow-cytometry (reference value: 37.0 %); assay type: functional
HCT-15 [23] = test: Cell cycle arrest in human HCT15 cells assessed as accumulation at G2/M phase at 5 uM after 24 hrs using propidium-iodide staining by flow-cytometry (reference value: 22.4 %); assay type: functional
HCT-15 [24] = test: Cell cycle arrest in human HCT15 cells assessed as accumulation at G0/G1 phase at 10 uM after 24 hrs using propidium-iodide staining by flow-cytometry (reference value: 37.0 %); assay type: functional
HCT-15 [25] = test: Cytotoxicity against human HCT15 cells after 3 days; assay type: functional, cell-based; conditions: HCT-15, 72 h; summary of the method: as §3
HCT-15 [26] = test: Cell cycle arrest in human HCT15 cells assessed as change in PCNA level at 5 to 20 uM after 12 to 24 hrs by Western blot analysis

`C[C@H]1CC[C@@]2(OC1)O[C@H]1C[C@H]3[C@@H]4CC[C@@H]5C[C@@H](O[C@@H]6O[C@H](CO)[C@H](O)[C@H](O)[C@H]6O[C@@H]6O[C@H](CO)[C@@H](O)[C@H](O)[C@H]6O)CC[C@]5(C)[C@H]4CC[C@]3(C)[C@H]1[C@@H]2C` [TIMOSAPONIN AIII] showed an Activity (HCT-15 [1]) of 43.4%, an Activity (HCT-15 [2]) of 17% and an Activity (HCT-15 [3]) of 0%. The Activity (HCT-15 [4]) was “Active”, the Activity (HCT-15 [5]) was “Active” and the Activity (HCT-15 [6]) was “Active”. The Activity (HCT-15 [7]) was “Active”, the Activity (HCT-15 [8]) was “Active” and the Activity (HCT-15 [9]) was “Active”. For the same molecule, the Activity (HCT-15 [10]) was “Active”, the Activity (HCT-15 [11]) was “Active” and the Activity (HCT-15 [12]) was “Active”. The Activity (HCT-15 [13]) was “Active”, the IC50 (SW480) was 13.1 µM and the IC50 [14] was over 50 µM. The Activity (HCT-15 [15]) was “Active”, the IC50 (HCT-116) was 5.5 µM and the Activity (HCT-15 [16]) was “Active”. The Activity (HCT-15 [17]) was 4.8%, the Activity (HCT-15 [18]) was 18.4% and the Activity (HCT-15 [19]) was 24.2%. The Activity (HCT-15 [20]) was 4.2%, the Activity (HCT-15 [21]) was 41.8% and the Activity (HCT-15 [22]) was 36.4%. For the same molecule, the Activity (HCT-15 [23]) was 19.4%, the Activity (HCT-15 [24]) was 47.9% and the IC50 (HCT-15 [25]) was 6.1 µM. The Activity (HCT-15 [26]) was “inactive”.

Source: ChEMBL document CHEMBL2146382, “Cytotoxic and antineoplastic activity of timosaponin A-III for human colon cancer cells” (J Nat Prod, 2011)
